Format in all cases: functional
One experiment concerns Staphylococcus aureus. As to the kind of experiment: Antimicrobial activity against Staphylococcus aureus ATCC 29213 by MHB method. An outline of the steps: (§1)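 Broth-based MIC assay in Mueller Hinton broth. Test compounds were supplied from stock solutions in DMSO. The read-out was the minimum inhibitory concentration determined for each compound against each strain.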
Another experiment has as its system Bacillus subtilis. The experiment in a line: Antimicrobial activity against Bacillus subtilis ATCC 6633 by MHB method. The essentials:
as §1

A further experiment deals with Candida albicans. The experiment in a line: Antimicrobial activity against Candida albicans ATCC 10231 by MHB method. The essentials: as §1
A further experiment concerns Escherichia coli. The experiment in a line: Antimicrobial activity against Escherichia coli ATCC 8739 by MHB method. An outline of the steps: as §1

Converted amounts (≈) assume the structure as drawn. The source made the active and inactive calls. The rule behind the calls is not given here.

Turning to `COc1cc(CC/C=N/NC(N)=O)cc2cc(-c3ccc4c(c3)OCO4)oc12`, the MIC result in the experiment with Staphylococcus aureus and with Escherichia coli was “inactive” in each case. Moreover, the MIC (as a rule, the least concentration at which growth counts as inhibited) in the experiment on Bacillus subtilis was determined as 400 µg/mL (≈ 1050 µM); in the experiment on Candida albicans, 25 µg/mL (≈ 65.6 µM).
For `COc1ccc(-c2cc3cc(CCCOC(=O)CCl)cc(OC)c3o2)cc1OC`, the MIC in the experiment with Staphylococcus aureus was 400 µg/mL (≈ 955 µM); with Bacillus subtilis it was 400 µg/mL (≈ 955 µM); with Candida albicans it was 200 µg/mL (≈ 477 µM). Moreover, the MIC result in the experiment on Escherichia coli is “inactive”.
In the case of `COc1cc(CCCOS(=O)(=O)O)cc2cc(-c3ccc4c(c3)OCO4)oc12`, the MIC amounted to 400 µg/mL (≈ 984 µM) against Staphylococcus aureus, 400 µg/mL (≈ 984 µM) against Bacillus subtilis, 50 µg/mL (≈ 123 µM) with Candida albicans and 400 µg/mL (≈ 984 µM) against Escherichia coli.
On to `COc1cc(CC/C=N/O)cc2cc(-c3ccc4c(c3)OCO4)oc12`, for which the MIC entry in the experiment on Staphylococcus aureus, in the experiment on Bacillus subtilis and with Escherichia coli was “inactive” in each case. Also, in the experiment on Candida albicans, the MIC came out at 800 µg/mL (≈ 2360 µM).
With `COc1cc(CCCOC(=O)CCl)cc2cc(-c3ccc4c(c3)OCO4)oc12`, the MIC entry with Staphylococcus aureus, in the experiment with Bacillus subtilis and in the experiment on Escherichia coli was “inactive” throughout. The same compound yielded an MIC in the experiment with Candida albicans of 100 µg/mL (≈ 248 µM).
With `COc1cc(CCCCl)cc2c([N+](=O)[O-])c(-c3ccc4c(c3)OCO4)oc12`, the MIC entry with Staphylococcus aureus and in the experiment on Bacillus subtilis was “inactive” throughout. The figures for the MIC in the experiment on Candida albicans and in the experiment with Escherichia coli were 25 µg/mL (≈ 64.1 µM) and 800 µg/mL (≈ 2050 µM), respectively.
For `COc1c([N+](=O)[O-])c(CCCO)cc2c([N+](=O)[O-])c(-c3ccc4c(c3)OCO4)oc12`, the MIC against Staphylococcus aureus stood at 800 µg/mL (≈ 1920 µM); against Bacillus subtilis, 400 µg/mL (≈ 961 µM); against Candida albicans, 400 µg/mL (≈ 961 µM); with Escherichia coli, 400 µg/mL (≈ 961 µM).
For `COc1cc(CCC(=O)O)cc2cc(-c3ccc4c(c3)OCO4)oc12` [EGONOIC ACID], the values for the MIC against Staphylococcus aureus, in the experiment with Bacillus subtilis and against Candida albicans were 200 µg/mL (≈ 588 µM), 800 µg/mL (≈ 2350 µM) and 50 µg/mL (≈ 147 µM), respectively. Besides, in the experiment with Escherichia coli, the MIC result was “inactive”.
As for `COc1cc(CCCOC(C)=O)cc2cc(-c3ccc4c(c3)OCO4)oc12` [EGONOL ACETATE], the MIC result with Staphylococcus aureus, with Bacillus subtilis and in the experiment with Escherichia coli was “inactive” each time. This compound returned an MIC with Candida albicans of 200 µg/mL.
Consider `COc1cc(CC/C=N/OC(=O)CCl)cc2cc(-c3ccc4c(c3)OCO4)oc12`, for which the MIC entry with Staphylococcus aureus and with Bacillus subtilis was “inactive” in each case. In addition, the values for the MIC with Candida albicans and against Escherichia coli were 25 µg/mL (≈ 60.1 µM) and 800 µg/mL (≈ 1920 µM), respectively.
In the case of `COc1cc(CC/C=N/OC(=O)c2ccccc2)cc2cc(-c3ccc4c(c3)OCO4)oc12`, the MIC entry in the experiment on Staphylococcus aureus and in the experiment with Escherichia coli was “inactive” throughout. Moreover, the MIC with Bacillus subtilis was 400 µg/mL (≈ 902 µM); in the experiment on Candida albicans, 100 µg/mL (≈ 226 µM).
With `COc1cc(CCCO)cc2c(N)c(-c3ccc4c(c3)OCO4)oc12`, the MIC result with Staphylococcus aureus, in the experiment on Bacillus subtilis and in the experiment with Escherichia coli was “inactive” in each case. Moreover, the lowest concentration to inhibit growth with Candida albicans (MIC) was 800 µg/mL (≈ 2340 µM).
`COc1cc(CC/C=C/C(C)=O)cc2cc(-c3ccc4c(c3)OCO4)oc12`: the MIC entry in the experiment with Staphylococcus aureus, in the experiment with Bacillus subtilis and in the experiment on Escherichia coli was “inactive” in each case. In addition, in the experiment with Candida albicans, inhibition of growth (MIC) required 200 µg/mL (≈ 549 µM).
Turning to `COc1cc(CCCOC(=O)CN2CCOCC2)cc2cc(-c3ccc4c(c3)OCO4)oc12`, the MIC result in the experiment on Staphylococcus aureus, in the experiment on Bacillus subtilis and with Candida albicans was “inactive” throughout. In the experiment with Escherichia coli, this compound had an MIC of 800 µg/mL (≈ 1760 µM).
As for `CCN(CC)CCCc1cc(OC)c2oc(-c3ccc4c(c3)OCO4)cc2c1`, the MIC result with Staphylococcus aureus, in the experiment with Bacillus subtilis and with Escherichia coli was “inactive” throughout. For the same compound, the MIC against Candida albicans is 200 µg/mL (≈ 524 µM).
Turning to `COc1cc(CC/C=C(\C=O)Cc2cc(OC)c3oc(-c4ccc5c(c4)OCO5)cc3c2)cc2cc(-c3ccc4c(c3)OCO4)oc12`, the MIC with Staphylococcus aureus and with Candida albicans was 25 µg/mL (≈ 39.6 µM) in each case. The MIC entry with Bacillus subtilis and with Escherichia coli was “inactive” in each case.
Take `COc1cc(CC/C=N/NC(N)=S)cc2cc(-c3ccc4c(c3)OCO4)oc12`: the MIC entry in the experiment on Staphylococcus aureus and in the experiment on Escherichia coli was “inactive” each time. Besides, the MIC in the experiment with Bacillus subtilis came to 400 µg/mL (≈ 1010 µM); in the experiment on Candida albicans it was 200 µg/mL (≈ 503 µM).
In the case of `COc1cc(CCCO)cc2cc(-c3ccc4c(c3)OCO4)oc12` [EGONOL], the MIC stood at 800 µg/mL (≈ 2450 µM) against Staphylococcus aureus, 800 µg/mL (≈ 2450 µM) in the experiment on Bacillus subtilis, 25 µg/mL (≈ 76.6 µM) in the experiment on Candida albicans and 800 µg/mL (≈ 2450 µM) against Escherichia coli.
For `COc1cc(CCCN2CCOCC2)cc2cc(-c3ccc4c(c3)OCO4)oc12`, the results for the MIC with Staphylococcus aureus and in the experiment with Candida albicans were 200 µg/mL (≈ 506 µM) and 25 µg/mL (≈ 63.2 µM), respectively. Besides, the MIC entry with Bacillus subtilis and with Escherichia coli was “inactive” in each case.

Values taken from ChEMBL document CHEMBL1667836, “Synthesis of egonol derivatives and their antimicrobial activities” (2011).
